STAT3 act: activators of IL-6 induced STAT3 signaling. activation (% of control), % at 5.6 µM. 190,000 compounds, 0.91% hits. U3A cells, IL-6 STAT3-luciferase reporter, luminescence; 100% = signal with IL-6 EC80 alone;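 active means activation above the screen-wide mean of compound activation plus 3 SD, cut at about 130% in these data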;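 further: 0% = background luminescence of wells with medium and substrate only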
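Test system: STAT3-luciferase reporter U3A cells; Detection: reporter luminescence signal; Times: 1 h compound pre-exposure, 6 h IL-6 stimulation, 37 °C; Benchmarks: IL-6-only high control; Also added: IL-6 stimulus at 33 ng/mL final.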
STAT1 blocker: reduces IFN-gamma driven STAT1 reporter signal; NIH 3T3 STAT1-luciferase reporter, luminescence; inhibition, % at 5.5 µM; 200,000 compounds, 0.35% hits; AID 920;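 active means inhibition above a set limit, the mean inhibition across all tested compounds plus 3 SD, cut at about 34% in these data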;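 further: 0% = IFN-gamma with DMSO and 100% = IFN-gamma with 300 µM nifuroxazide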
TNF necrop inh: inhibitors of TNF-alpha induced necroptosis in Jurkat FADD-/- cells. Jurkat FADD-/- TNF necroptosis rescue, ATP luminescence, 24 h; 0 = TNF only, 100 = no-TNF cells. activation (protection from cell death), % at 10 µM. 220,000 compounds, 0.068% hits;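 active means activation, meaning protection from cell death, of at least 50% relative to plate controls; inactive means activation below 50%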;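 further: necroptosis triggered by 40 ng/mL TNF-alpha added together with compound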
STAT3 inh-1: STAT3 signaling inhibition; U3A cells, IL-6 STAT3-luciferase reporter, luminescence; host cell line lacks STAT1; inhibition, % at 5.5 µM; 190,000 compounds, 0.89% hits;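 active means inhibition above the mean inhibition across all screened compounds plus 3 SD, cut at about 44% in these data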;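 further: 0% = DMSO only wells and 100% = 100 µM nifuroxazide control wells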
zVAD death inh: L929 zVAD cell death inhibition; viability rescue, % at 10 µM; 220,000 compounds, 0.38% hits; AID 1377; L929 zVAD necroptosis rescue, ATP luminescence, 24 h; with zVAD 60 µM;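 active means activation, scaled between plate controls, above about 75%, limit read from the data; inactive means activation under that limit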;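 further: 0% = zVAD with DMSO and 100% = DMSO alone without zVAD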
STAT3 inh-2: STAT3 inhibition, confirmation assay | shares compounds with STAT3 inh-1 | U3A cells, IL-6 STAT3 luciferase reporter, luminescence; cell line lacks STAT1 | inhibition, % at 5.7 µM | 1,200 compounds, 45% hits | AID 1265;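 active means inhibition above the hit cutoff computed for the primary STAT3 screen, cut at about 44% in these data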;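 further: 0% = IL-6 plus DMSO and 100% = IL-6 plus nifuroxazide control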
NFkB inh 2: NF-kappaB inhibition in STAT3 inhibitor counter-screen; shares compounds with STAT3 inh-1; HEK293T NF-kB luciferase reporter, TNF-alpha induced; inhibition, % at 5.7 µM; 1,200 compounds, 36% hits; AID 1308;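 active means inhibition above the mean of solvent-only control wells plus 3 SD, cutoff set per campaign, cut at about 13% in these data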;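 further: 0% = TNF-alpha with DMSO and 100% = TNF-alpha with MG high control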
STAT1 inh STAT3c: counter-screen for STAT3 inhibitors: STAT1 inhibition; shares compounds with STAT3 inh-1; NIH 3T3 STAT1-luciferase reporter, IFN-gamma induced, luminescence; inhibition, % at 5.7 µM; 1,200 compounds, 27% hits;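 active means inhibition above the mean plus 3 SD of solvent-only control wells, limit set per screening run, cut at about 16% in these data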;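 further: 0% = DMSO with IFN-gamma and 100% = nifuroxazide control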
Active calls of the source: *; / = no result given; ! = not confirmed by another sample. An excerpt weighted towards active compounds, which were near 2.1% of everything screened.

SMILES | STAT3 act | STAT1 blocker | TNF necrop inh | STAT3 inh-1 | zVAD death inh | STAT3 inh-2 | NFkB inh 2 | STAT1 inh STAT3c
CCCC1(c2ccccc2)NC(=O)N(CC(=O)Nc2sc(-c3ccccc3)cc2C(=O)OCC)C1=O (centres undefined) | 91 | -1 | -1 | 11 | 0 | / | / | /
O=C(/C=C/c1ccco1)N(Cc1cccc(Cl)c1)C1CCS(=O)(=O)C1 (centres undefined) | / | / | 0 | / | 0 | / | / | /
CCc1nnc(NC(=O)CSc2nnc(Cc3ccccc3)o2)s1 | 98 | 0 | 0 | 7 | 2 | / | / | /
N=c1n(Cc2ccc(Cl)cc2)c2ccccc2n1CC(O)COc1ccccc1 (centres undefined) | 105 | 26 | -8 | -3 | 10 | / | / | /
Cc1csc(N/N=C/c2ccccn2)n1 | 59 | 28 | -10 | 53* | 16 | 20 | 10 | -42
CC(C)(C)c1ccc(C(=O)Nc2cccc3c(=O)[nH][nH]c(=O)c23)cc1 | 43 | 7 | 0 | 67* | 0 | -6 | 3 | -21
O=S1(=O)N=C(N(CCO)/N=C/c2ccncc2)c2ccccc21 | 101 | -2 | -9 | 4 | 2 | / | / | /
Clc1ccc2ncc(-c3nnnn3-c3ccccc3)c(-c3ccccc3)c2c1 | 54 | 5 | -6 | 61* | 0 | 44* | 11 | 2
O=C(Nc1ccccc1)C1=C[C@@H](C2CCCCC2)C[C@@H](OCc2ccc(CO)cc2)O1 | / | -5 | -3 | / | 0 | / | / | /
O=Nc1c2cc(-c3ccccc3)[nH]nc-2c2ccccc12 | 23 | -6 | -10 | 98* | 8 | 48* | 30* | -17
Cn1c(=O)[nH]c(=O)c2c1nc(N1CCCCCC1)n2CCSc1nc2ccccc2o1 | / | -6 | -2 | / | 1 | / | / | /
O=C(COc1ccc2ccccc2c1)Nc1ccncc1 | 63 | 3 | -6 | 45* | 8 | 44* | -8 | -3
CCN1/C(=C/c2sc(-c3ccccc3C)c[n+]2C)Sc2ccccc21 | 21 | 30 | -6 | 91* | 6 | 94* | 54* | 32*
CCC(C)NC(=S)Nc1ccc(C(=O)OC)cc1 (centres undefined) | 56 | 13 | -1 | 55* | 0 | 53* | 11 | 6
CCOC(=O)C1CCN(S(=O)(=O)Cc2ccc(Cl)cc2)CC1 | 93 | 5 | -1 | 12 | 0 | / | / | /
O=C(NCCc1ccccc1)c1ccc([N+](=O)[O-])cc1 | 67 | -3 | -1 | 44* | 0 | 10 | -22 | -67
CCOc1ccc(C(C)=O)cc1N1C(=O)C2C3C=CC(C3=C(C)C)C2C1=O (centres undefined) | 92 | 4 | -1 | 13 | 0 | / | / | /
O=C(Nc1ccc(F)c(Cl)c1)Nc1cnccn1 | 90 | -1 | 1 | 13 | 3 | / | / | /
CC1CCC2(CC1)Nc1ccccc1C(=O)N2c1ccccc1 (centres undefined) | 101 | -9 | 0 | 4 | 0 | / | / | /
N=c1cc(C2(O)CCCCC2)n2c(nc3ccccc32)s1 | 49 | -4 | -1 | 61* | 2 | 36 | 1 | -70
O=C(NCCc1ccc([N+](=O)[O-])cc1)c1ccccc1 | / | / | 3 | / | 0 | / | / | /
FC(F)(F)c1ccncc1-c1nnnn1-c1ccc(Cl)cc1 | / | / | 1 | / | 1 | / | / | /
O=C(CSc1nnc(-c2cccnc2)s1)Nc1ccnc2ccccc12 | 37 | 20 | -5 | 72* | 0 | 82* | 22* | 18*
O=C(Nc1ccc(N2CCN(C(=O)c3ccc(Cl)cc3)CC2)cc1)c1ccc2c(c1)OCCO2 | 29 | 13 | -17 | 87* | -1 | 79* | 29* | 12
CCCn1nc(NS(C)(=O)=O)c2cc3cccc(C)c3nc21 | 103 | -13 | 1 | -1 | 0 | / | / | /
SMILES | STAT3 act | STAT1 blocker | TNF necrop inh | STAT3 inh-1 | zVAD death inh | STAT3 inh-2 | NFkB inh 2 | STAT1 inh STAT3c
COc1ccc(C(=O)Nc2ccccc2C(=O)N/N=C/c2ccco2)cc1 | 60 | 29 | -5 | 48* | 0 | 2 | 18* | 20*
O=C(NC1CCCCC1)C(c1ccc2ncccc2c1)N(Cc1ccccc1)C(=O)c1ccc2c(c1)OCCO2 (centres undefined) | 110 | 9 | -8 | -1 | 0 | / | / | /
CN(c1ccc(C(=O)Nc2ccc(S(=O)(=O)N3CCCC3)cc2)cc1)S(C)(=O)=O | 54 | -3 | -7 | 58* | 12 | 43 | 6 | -1
CN1/C(=C\C(=O)C[n+]2ccc3ccccc3c2)C(C)(C)c2ccccc21 | 41 | 6 | -11 | 73* | 1 | 74* | 1 | 3
O=C(N/N=C/c1ccccc1Cl)c1n[nH]c2c1CCCC2 | 43 | -29 | 1 | 68* | 0 | 73* | 56* | 23*
CCn1c(NC(C)=O)nc2ccccc21 | 101 | 2 | -2 | 0 | 1 | / | / | /
N/C(=N\OC(=O)COc1ccc(Br)cc1Cl)c1ccccn1 | 51 | -28 | 1 | 57* | 0 | -16 | -46 | -145
O=C(Nc1ccc(S(=O)(=O)Nc2ccc(F)cc2)cc1)c1ccc(CN2CCOCC2)cc1 | 35 | 6 | -6 | 80* | 3 | 84* | 30* | 14
Cc1csc(NC(=O)CCCc2cccs2)n1 | 102 | -16 | 3 | 2 | 6 | / | / | /
CCC(=O)Nc1cc2nn(-c3ccc(OC)cc3)nc2cc1C | 67 | -35 | -1 | 44* | 2 | 40 | -2 | -51
CCOC(=O)c1ccc(NC(=O)c2cnccn2)cc1 | 89 | -20 | -1 | 15 | 0 | / | / | /
COc1ccc(/C=N/NC(=S)Nc2ccccc2[N+](=O)[O-])cc1O | 22 | -3 | -4 | 94* | 2 | 83* | -6 | -13
O=C(NC1CC1)c1nc2c(nnn2Cc2ccccc2Cl)c(=O)[nH]1 | 112 | -2 | -1 | -13 | -1 | / | / | /
Cc1cc(C)nc(Nc2n[nH]c(-c3ccc(C(C)(C)C)cc3)n2)n1 | 64 | -18 | 0 | 47* | 37 | 36 | -16 | -29
CC(=O)/C(=C\N(C)C)Sc1ccc(Cl)cc1 | / | / | 2 | / | 0 | / | / | /
CCc1nnc(NC(=O)c2ccc(OC)cc2OC)s1 | 57 | -47 | -1 | 49* | 0 | 13 | -28 | -118
N#C/C(=C\c1ccc(N2CCOCC2)c([N+](=O)[O-])c1)c1nc2ccccc2[nH]1 | 118 | -3 | -8 | -21 | 21 | / | / | /
CC(C)(C)n1nnnc1C(c1ccccc1F)N1CCN(C2CCCC2)CC1 (centres undefined) | 94 | -16 | 2 | 13 | 0 | / | / | /
CCOC(=O)c1c(-c2ccccc2)oc2ccc(OC(C)C(=O)O)cc12 (centres undefined) | / | / | 2 | / | 0 | / | / | /
CCC(Sc1ccc2nnc(-c3ccc(F)cc3)n2n1)C(=O)OC (centres undefined) | 101 | -8 | -2 | 2 | -1 | / | / | /
